Results published in ChEMBL document CHEMBL4715682, “Potent trifluoromethoxy, trifluoromethylsulfonyl, trifluoromethylthio and pentafluorosulfanyl containing (1,3,4-oxadiazol-2-yl)benzamides against drug-resistant Gram-positive bacteria” (RSC Med Chem, 2020).
Values after ≈ are worked out from the molar mass of the structure shown. Active and inactive are the calls of the source. The calls are words filed in the database; no cut-off is given here.

Columns and labels:
Staphylococcus aureus [1] = test: Antibacterial activity against vancomycin-resistant Staphylococcus aureus 10 assessed as inhibition of visible bacterial growth incubated for 18 to 20 hrs by CLSI method; format: functional; settings: time 18-20 hrs
Summary of the method: (§1)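 CLSI broth microdilution. Strains grown aerobically overnight on tryptic soy agar at 37 °C, adjusted to 0.5 McFarland and diluted in cation-adjusted Mueller–Hinton broth to about 5×10^5 CFU/mL. Compounds and control drugs serially diluted across the plate. Incubated aerobically at 37 °C for 18-20 h. MIC is the lowest concentration with no visible growth.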

Staphylococcus aureus [2] = test: Antibacterial activity against methicillin-resistant Staphylococcus aureus NRS123 assessed as inhibition of visible bacterial growth incubated for 18 to 20 hrs by CLSI method; format: functional; settings: time 18-20 hrs; summary of the method: as §1
Staphylococcus aureus [3] = test: Antibacterial activity against methicillin-sensitive Staphylococcus aureus ATCC 6538 assessed as inhibition of visible bacterial growth incubated for 18 to 20 hrs by CLSI method; format: functional; settings: time 18-20 hrs; summary of the method: as §1
Streptococcus pneumoniae [4] = test: Antibacterial activity against cephalosporin-resistant Streptococcus pneumoniae ATCC 51916 assessed as inhibition of visible bacterial growth incubated for 18 to 20 hrs by CLSI method; format: functional; settings: time 18-20 hrs; summary of the method: as §1
Staphylococcus aureus [5] = test: Synergistic antibacterial activity against methicillin-resistant Staphylococcus aureus ATCC 33592 assessed as fractional inhibitory concentration index in presence of linezolid by checkerboard assay; format: functional
Staphylococcus aureus [6] = test: Antibacterial activity against methicillin-resistant Staphylococcus aureus NRS483 assessed as inhibition of visible bacterial growth incubated for 18 to 20 hrs by CLSI method; format: functional; settings: time 18-20 hrs; summary of the method: as §1
Staphylococcus aureus [7] = test: Synergistic antibacterial activity against methicillin-resistant Staphylococcus aureus ATCC 33592 assessed as fractional inhibitory concentration index in presence of Vancomycin; format: functional
Listeria monocytogenes = test: Antibacterial activity against Listeria monocytogenes ATCC 19111 assessed as inhibition of visible bacterial growth incubated for 18 to 20 hrs by CLSI method; format: functional; settings: time 18-20 hrs
Summary of the method: (§2)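 Broth microdilution per CLSI. Strains grown aerobically overnight on TSA at 37 °C, suspended to 0.5 McFarland, diluted in CAMHB to about 5×10^5 CFU/mL. Agents serially diluted across plate; aerobic incubation 37 °C for 18-20 h. MIC = lowest concentration completely preventing visible growth.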

Staphylococcus aureus [8] = test: Antibacterial activity against methicillin-resistant Staphylococcus aureus NRS386 assessed as inhibition of visible bacterial growth incubated for 18 to 20 hrs by CLSI method; format: functional; settings: time 18-20 hrs; summary of the method: as §1
J774 = test: Cytotoxicity against mouse J774 cells assessed as reduction in cell viability at 32 ug/ml incubated for 24 hrs by MTS assay; format: cell-based; settings: j774, 24 h, dose 32 µg/ml
Staphylococcus aureus [9] = test: Antibacterial activity against Staphylococcus aureus ATCC 25923 assessed as inhibition of visible bacterial growth incubated for 18 to 20 hrs by CLSI method; format: functional; settings: time 18-20 hrs; summary of the method: as §1
Staphylococcus aureus [10] = test: Antibacterial activity against methicillin-resistant Staphylococcus aureus NRS384 assessed as inhibition of visible bacterial growth incubated for 18 to 20 hrs by CLSI method; format: functional; settings: time 18-20 hrs; summary of the method: as §1
Staphylococcus aureus [11] = test: Antibacterial activity against methicillin-resistant Staphylococcus aureus NRS484 assessed as inhibition of visible bacterial growth incubated for 18 to 20 hrs by CLSI method; format: functional; settings: time 18-20 hrs; summary of the method: as §1
Staphylococcus aureus [12] = test: Synergistic antibacterial activity against methicillin-resistant Staphylococcus aureus ATCC 33592 assessed as fractional inhibitory concentration index in presence of daptomycin by checkerboard assay; format: functional
Staphylococcus aureus [13] = test: Antibacterial activity against methicillin-resistant Staphylococcus aureus ATCC 33592 assessed as reduction in bacterial count at 3 x MIC incubated upto 24 hrs by time kill analysis; format: functional; settings: time hrs <=24
Summary of the method: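 Time-kill assay. […] Samples taken at 0, 2, 4, 8, 12 and 24 h, serially diluted in PBS and plated on tryptic soy agar. Viable CFU/mL counted after 18-20 h at 37 °C.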

Staphylococcus aureus [14] = test: Antibacterial activity against vancomycin-resistant Staphylococcus aureus 12 assessed as inhibition of visible bacterial growth incubated for 18 to 20 hrs by CLSI method; format: functional; settings: time 18-20 hrs; summary of the method: as §1
Staphylococcus aureus [15] = test: Antibacterial activity against methicillin-resistant Staphylococcus aureus NRS 119 assessed as inhibition of visible bacterial growth incubated for 18 to 20 hrs by CLSI method; format: functional; settings: time 18-20 hrs; summary of the method: as §1
Caco-2 [16] = test: Cytotoxicity against human Caco2 cells assessed as reduction in cell viability at 64 ug/ml incubated for 2 hrs by MTS assay; format: cell-based; settings: caco-2, 2 h, dose 64 µg/ml
Enterococcus faecalis [17] = test: Antibacterial activity against vancomycin- resistant Enterococcus faecalis ATCC 51299 assessed as inhibition of visible bacterial growth incubated for 18 to 20 hrs by CLSI method; format: functional; settings: time 18-20 hrs; summary of the method: as §1
Staphylococcus aureus [18] = test: Antibacterial activity against methicillin-resistant Staphylococcus aureus NRS385 assessed as inhibition of visible bacterial growth incubated for 18 to 20 hrs by CLSI method; format: functional; settings: time 18-20 hrs; summary of the method: as §1
Enterococcus faecalis [19] = test: Antibacterial activity against vancomycin- resistant Enterococcus faecalis ATCC 700221 assessed as inhibition of visible bacterial growth incubated for 18 to 20 hrs by CLSI method; format: functional; settings: time 18-20 hrs; summary of the method: as §1
Pseudomonas aeruginosa = test: Antibacterial activity against Pseudomonas aeruginosa ATCC 27853 assessed as inhibition of visible bacterial growth at 16 ug/ml incubated for 18 to 20 hrs by CLSI method; format: functional, organism-based; settings: dose 16.0 µg/ml, time 18-20 hrs; summary of the method: as §1
[20] = tested on: Staphylococcus epidermidis; test: Antibacterial activity against Staphylococcus epidermidis NRS101 assessed as inhibition of visible bacterial growth incubated for 18 to 20 hrs by CLSI method; format: functional; settings: time 18-20 hrs; summary of the method: as §2
Escherichia coli = test: Antibacterial activity against Escherichia coli ATCC 25404 assessed as inhibition of visible bacterial growth at 16 ug/ml incubated for 18 to 20 hrs by CLSI method; format: functional, organism-based; settings: B ATCC 25404, dose 16.0 µg/ml, time 18-20 hrs; summary of the method: as §1
Streptococcus pneumoniae [21] = test: Antibacterial activity against […] Streptococcus pneumoniae ATCC 700677 assessed as inhibition of visible bacterial growth incubated for 18 to 20 hrs by CLSI method; format: functional; settings: time 18-20 hrs; summary of the method: as §1
Staphylococcus aureus [22] = test: Bactericidal activity against methicillin-resistant Staphylococcus aureus ATCC 33592 assessed as reduction in bacterial growth incubated for 18 hrs by CLSI method; format: functional
[23] = Hemolytic activity in human RBC at 128 ug/ml incubated for 60 mins relative to control; format: ADME, cell-based, Erythrocyte; settings: red blood cells (erythrocytes), dose 128 µg/ml, read-out: Activity
Summary of the method: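 Single-donor human erythrocytes as a 5% v/v suspension in PBS. Compounds serially diluted in PBS, in triplicate, and incubated with RBCs at 37 °C for 60 min. PBS served as the negative control and Triton-X as the positive control. Samples spun at 4,000 rpm for 5 min and supernatant absorbance read at 540 nm. Percent hemolysis = 100×(sample−negative)/(positive−negative).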

Staphylococcus aureus [24] = test: Antibacterial activity against methicillin-resistant Staphylococcus aureus NRS387 assessed as inhibition of visible bacterial growth incubated for 18 to 20 hrs by CLSI method; format: functional; settings: time 18-20 hrs; summary of the method: as §1
Staphylococcus aureus [25] = test: Antibacterial activity against methicillin-sensitive Staphylococcus aureus NRS 107 assessed as inhibition of visible bacterial growth incubated for 18 to 20 hrs by CLSI method; format: functional; settings: time 18-20 hrs; summary of the method: as §1
Staphylococcus aureus [26] = test: Antibacterial activity against methicillin-resistant Staphylococcus aureus NRS382 assessed as inhibition of visible bacterial growth incubated for 18 to 20 hrs by CLSI method; format: functional; settings: time 18-20 hrs; summary of the method: as §1
Staphylococcus aureus [27] = test: Antibacterial activity against methicillin-resistant Staphylococcus aureus NRS383 assessed as inhibition of visible bacterial growth incubated for 18 to 20 hrs by CLSI method; format: functional; settings: time 18-20 hrs; summary of the method: as §1
Staphylococcus aureus [28] = test: Antibacterial activity against methicillin-resistant Staphylococcus aureus ATCC 33592 assessed as inhibition of visible bacterial growth incubated for 18 to 20 hrs by CLSI method; format: functional; settings: time 18-20 hrs; summary of the method: as §1
Acinetobacter baumannii = test: Antibacterial activity against Acinetobacter baumannii ATCC 19606 RW4 assessed as inhibition of visible bacterial growth at 16 ug/ml incubated for 18 to 20 hrs by CLSI method; format: functional, organism-based; settings: ATCC 19606 = CIP 70.34 = JCM 6841 RW4, dose 16.0 µg/ml, time 18-20 hrs; summary of the method: as §1
Staphylococcus aureus [29] = test: Synergistic antibacterial activity against methicillin-resistant Staphylococcus aureus ATCC 33592 assessed as fractional inhibitory concentration index in presence of methicillin by checkerboard assay; format: functional
Caco-2 [30] = test: Cytotoxicity against human Caco2 cells assessed as reduction in cell viability at 128 ug/ml incubated for 2 hrs by MTS assay; format: cell-based; settings: caco-2, 2 h, dose 128 µg/ml
Staphylococcus aureus [31] = test: Bacteriostatic activity against methicillin-resistant Staphylococcus aureus ATCC 33592 assessed as reduction in bacterial growth incubated for 18 hrs by CLSI method; format: functional

Compound	MIC (Staphylococcus aureus [1]) [µg/mL]	MIC (Staphylococcus aureus [2]) [µg/mL]	MIC (Staphylococcus aureus [3]) [µg/mL]	MIC (Streptococcus pneumoniae [4]) [µg/mL]	fractional inhibitory concentration index (FICI) (Staphylococcus aureus [5])	MIC (Staphylococcus aureus [6]) [µg/mL]	fractional inhibitory concentration index (FICI) (Staphylococcus aureus [7])	MIC (Listeria monocytogenes) [µg/mL]	MIC (Staphylococcus aureus [8]) [µg/mL]	Activity (J774)	MIC (Staphylococcus aureus [9]) [µg/mL]	MIC (Staphylococcus aureus [10]) [µg/mL]	MIC (Staphylococcus aureus [11]) [µg/mL]	fractional inhibitory concentration index (FICI) (Staphylococcus aureus [12])	Activity (Staphylococcus aureus [13]) [log10CFU/ml]	MIC (Staphylococcus aureus [14]) [µg/mL]	MIC (Staphylococcus aureus [15]) [µg/mL]	MIC (Enterococcus faecalis [17]) [µg/mL]	MIC (Staphylococcus aureus [18]) [µg/mL]	MIC (Enterococcus faecalis [19]) [µg/mL]	also measured
O=C(Nc1nnc(-c2cccs2)o1)c1ccc(S(F)(F)(F)(F)F)cc1	0.25 (≈ 0.629 µM)	0.25 (≈ 0.629 µM)	0.5 (≈ 1.26 µM)	0.25 (≈ 0.629 µM)	1.5	0.25 (≈ 0.629 µM)	1	0.125 (≈ 0.315 µM)	0.125 (≈ 0.315 µM)	Non-Toxic	0.25 (≈ 0.629 µM)	0.5 (≈ 1.26 µM)	0.5 (≈ 1.26 µM)	0.75	3.96	0.125 (≈ 0.315 µM)	0.06 (≈ 0.151 µM)	2 (≈ 5.03 µM)	0.5 (≈ 1.26 µM)	2 (≈ 5.03 µM)	Activity (Caco-2 [16]): Non-Toxic; inhibition (Pseudomonas aeruginosa): inactive; MIC [20]: 0.06 µg/mL (≈ 0.151 µM); inhibition (Escherichia coli): inactive; MIC (Streptococcus pneumoniae [21]): 0.125 µg/mL (≈ 0.315 µM); MBC (Staphylococcus aureus [22]): 1 µg/mL (≈ 2.52 µM); hemolysis at 1 h, 128 ug/ml [23]: 9%; MIC (Staphylococcus aureus [24]): 0.25 µg/mL (≈ 0.629 µM); MIC (Staphylococcus aureus [25]): 0.125 µg/mL (≈ 0.315 µM); MIC (Staphylococcus aureus [26]): 0.5 µg/mL (≈ 1.26 µM); MIC (Staphylococcus aureus [27]): 1 µg/mL (≈ 2.52 µM); MIC (Staphylococcus aureus [28]): 0.5 µg/mL (≈ 1.26 µM); inhibition (Acinetobacter baumannii): inactive; fractional inhibitory concentration index (FICI) (Staphylococcus aureus [29]): 0.5
O=C(Nc1nnc(-c2cccs2)o1)c1ccc(OC(F)(F)F)cc1	1 (≈ 2.81 µM)	1 (≈ 2.81 µM)	1 (≈ 2.81 µM)	2 (≈ 5.63 µM)	1.25	1 (≈ 2.81 µM)	1.06	2 (≈ 5.63 µM)	1 (≈ 2.81 µM)	Non-Toxic	1 (≈ 2.81 µM)	0.5 (≈ 1.41 µM)	0.5 (≈ 1.41 µM)	0.5	0.69	1 (≈ 2.81 µM)	1 (≈ 2.81 µM)	8 (≈ 22.5 µM)	2 (≈ 5.63 µM)	4 (≈ 11.3 µM)	inhibition (Pseudomonas aeruginosa): inactive; MIC [20]: 0.5 µg/mL (≈ 1.41 µM); Activity (Caco-2 [30]): Non-Toxic; inhibition (Escherichia coli): inactive; MBC (Staphylococcus aureus [31]): > 128 µg/mL; MIC (Streptococcus pneumoniae [21]): 1 µg/mL (≈ 2.81 µM); hemolysis at 1 h, 128 ug/ml [23]: 20%; MIC (Staphylococcus aureus [24]): 2 µg/mL (≈ 5.63 µM); MIC (Staphylococcus aureus [25]): 1 µg/mL (≈ 2.81 µM); MIC (Staphylococcus aureus [26]): 1 µg/mL (≈ 2.81 µM); MIC (Staphylococcus aureus [27]): 2 µg/mL (≈ 5.63 µM); MIC (Staphylococcus aureus [28]): 1 µg/mL (≈ 2.81 µM); inhibition (Acinetobacter baumannii): inactive; fractional inhibitory concentration index (FICI) (Staphylococcus aureus [29]): 0.63
